ChEMBL document CHEMBL1144594, “Synthesis and biological evaluation of 4-amino derivatives of benzimidazoquinoxaline, benzimidazoquinoline, and benzopyrazoloquinazoline as potent IKK inhibitors” (Bioorg Med Chem Lett, 2007)
Active and inactive are the calls of the source. No cut-off for these calls is given here.

Tests used:
[1] = target: T1, Inhibitor of nuclear factor kappa-B kinase subunit beta (Homo sapiens, UniProt O14920); experiment: Inhibition of IKK2
T1 sequence (O14920 whole entry): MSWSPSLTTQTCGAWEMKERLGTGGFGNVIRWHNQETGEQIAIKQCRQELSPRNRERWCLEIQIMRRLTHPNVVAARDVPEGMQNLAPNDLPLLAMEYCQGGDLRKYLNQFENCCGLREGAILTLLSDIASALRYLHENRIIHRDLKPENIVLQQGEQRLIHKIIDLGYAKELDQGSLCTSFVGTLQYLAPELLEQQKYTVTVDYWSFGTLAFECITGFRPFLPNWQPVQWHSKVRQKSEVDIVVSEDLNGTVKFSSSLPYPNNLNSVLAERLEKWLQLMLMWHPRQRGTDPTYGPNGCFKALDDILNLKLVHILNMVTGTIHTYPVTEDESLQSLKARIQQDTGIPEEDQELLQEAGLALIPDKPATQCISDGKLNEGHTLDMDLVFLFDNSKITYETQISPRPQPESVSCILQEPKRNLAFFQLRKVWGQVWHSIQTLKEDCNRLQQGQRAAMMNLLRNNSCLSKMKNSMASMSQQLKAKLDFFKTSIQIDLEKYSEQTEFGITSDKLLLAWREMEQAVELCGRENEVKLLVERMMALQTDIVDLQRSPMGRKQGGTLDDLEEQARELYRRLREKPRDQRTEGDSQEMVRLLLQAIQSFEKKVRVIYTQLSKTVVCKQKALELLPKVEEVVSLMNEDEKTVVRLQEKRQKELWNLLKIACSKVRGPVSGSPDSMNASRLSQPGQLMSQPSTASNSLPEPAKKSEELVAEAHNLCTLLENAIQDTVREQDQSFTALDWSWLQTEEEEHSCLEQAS
Procedure, shortened: (§1)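 Enzyme (IKK-2 or IKK-1, typically 0.5 µg/mL final) added at 30 °C to 50 µg/mL GST-IκBα substrate and 20 µM ATP. Read-out is GST-IκBα phosphorylation. IC50 is from a single experiment.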

[2] = target: T1, Inhibitor of nuclear factor kappa-B kinase subunit beta; experiment: Inhibition of LPS-induced TNFalpha secretion in THP1 cells; format: functional, cell-based, THP-1
Homo sapiens = organism: Homo sapiens; experiment: Selectivity for human IKK2 over human IKK1
Mus musculus [3] = experiment: Reduction of LPS-induced serum TNFalpha levels in BALB/c mouse at 10 mg/kg, po relative to control; format: functional; set-up: scale not given: the % may be the effect or the level left
Procedure, shortened: (§2)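 Female BALB/c mice, 6–8 weeks old, got inhibitor in 0.2 mL aqueous solution by oral gavage. One hour later they were challenged ip with 1 µg E. coli O111:B4 LPS in 500 µL PBS. Serum was taken 90 min after challenge and TNF-α measured by EIA. Inhibition is relative to vehicle-only LPS-challenged controls.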

[4] = target: T2, Inhibitor of nuclear factor kappa-B kinase subunit alpha (Homo sapiens, UniProt O15111); experiment: Inhibition of IKK1; procedure, shortened: as §1
T2 sequence (O15111 whole entry): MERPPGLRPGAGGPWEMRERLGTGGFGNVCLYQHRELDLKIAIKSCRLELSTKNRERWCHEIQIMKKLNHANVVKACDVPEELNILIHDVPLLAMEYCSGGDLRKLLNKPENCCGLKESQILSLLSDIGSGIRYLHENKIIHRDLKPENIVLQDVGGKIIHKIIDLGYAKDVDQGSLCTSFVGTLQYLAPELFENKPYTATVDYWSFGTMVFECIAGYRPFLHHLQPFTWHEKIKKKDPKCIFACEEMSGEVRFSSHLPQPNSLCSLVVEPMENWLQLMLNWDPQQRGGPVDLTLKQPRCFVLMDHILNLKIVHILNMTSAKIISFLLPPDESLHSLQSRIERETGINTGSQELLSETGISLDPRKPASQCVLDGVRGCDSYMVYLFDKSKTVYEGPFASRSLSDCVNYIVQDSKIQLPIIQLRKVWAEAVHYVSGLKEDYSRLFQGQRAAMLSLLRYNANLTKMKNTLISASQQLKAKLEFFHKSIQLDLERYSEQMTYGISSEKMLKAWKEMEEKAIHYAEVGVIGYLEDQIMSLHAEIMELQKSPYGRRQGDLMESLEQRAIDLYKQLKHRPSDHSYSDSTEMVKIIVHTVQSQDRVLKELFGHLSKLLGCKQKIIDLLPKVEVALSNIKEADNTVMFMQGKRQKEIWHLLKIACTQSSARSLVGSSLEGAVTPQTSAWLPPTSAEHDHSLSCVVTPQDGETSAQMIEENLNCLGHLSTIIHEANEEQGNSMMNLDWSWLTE

Mus musculus [5] = experiment: Reduction of LPS-induced serum TNFalpha levels in BALB/c mouse at 100 mg/kg, po relative to control; format: functional, organism-based; set-up: dose 100 mg/kg; procedure, shortened: as §2
Mus musculus [6] = experiment: Reduction of LPS-induced serum TNFalpha levels in BALB/c mouse at 30 mg/kg, po relative to control; format: functional; set-up: scale not given: the % may be the effect or the level left; procedure, shortened: as §2
[7] = target: Tyrosine-protein kinase Lck (Homo sapiens) (UniProt P06239); experiment: Inhibition of LCK at 50 uM
Sequence of Tyrosine-protein kinase Lck (Homo sapiens) (P06239 2-509 limits assumed): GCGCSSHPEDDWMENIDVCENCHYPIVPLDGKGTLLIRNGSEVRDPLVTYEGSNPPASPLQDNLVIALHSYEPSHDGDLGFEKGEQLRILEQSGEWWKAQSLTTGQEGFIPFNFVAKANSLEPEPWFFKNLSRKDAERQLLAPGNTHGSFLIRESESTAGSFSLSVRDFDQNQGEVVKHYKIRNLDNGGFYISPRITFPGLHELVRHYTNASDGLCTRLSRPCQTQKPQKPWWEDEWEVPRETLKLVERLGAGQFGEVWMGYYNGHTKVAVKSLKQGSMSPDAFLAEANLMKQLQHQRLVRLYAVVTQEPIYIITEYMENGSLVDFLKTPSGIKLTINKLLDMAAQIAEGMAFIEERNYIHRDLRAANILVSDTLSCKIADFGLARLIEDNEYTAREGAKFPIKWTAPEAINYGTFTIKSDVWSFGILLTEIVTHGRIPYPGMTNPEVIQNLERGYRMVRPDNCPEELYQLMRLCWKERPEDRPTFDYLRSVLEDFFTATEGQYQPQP

[8] = target: T3, Inhibitor of nuclear factor kappa-B kinase subunit epsilon (Homo sapiens) (UniProt Q14164); experiment: Inhibition of IKKepsilon at 50 uM
T3 sequence (whole entry): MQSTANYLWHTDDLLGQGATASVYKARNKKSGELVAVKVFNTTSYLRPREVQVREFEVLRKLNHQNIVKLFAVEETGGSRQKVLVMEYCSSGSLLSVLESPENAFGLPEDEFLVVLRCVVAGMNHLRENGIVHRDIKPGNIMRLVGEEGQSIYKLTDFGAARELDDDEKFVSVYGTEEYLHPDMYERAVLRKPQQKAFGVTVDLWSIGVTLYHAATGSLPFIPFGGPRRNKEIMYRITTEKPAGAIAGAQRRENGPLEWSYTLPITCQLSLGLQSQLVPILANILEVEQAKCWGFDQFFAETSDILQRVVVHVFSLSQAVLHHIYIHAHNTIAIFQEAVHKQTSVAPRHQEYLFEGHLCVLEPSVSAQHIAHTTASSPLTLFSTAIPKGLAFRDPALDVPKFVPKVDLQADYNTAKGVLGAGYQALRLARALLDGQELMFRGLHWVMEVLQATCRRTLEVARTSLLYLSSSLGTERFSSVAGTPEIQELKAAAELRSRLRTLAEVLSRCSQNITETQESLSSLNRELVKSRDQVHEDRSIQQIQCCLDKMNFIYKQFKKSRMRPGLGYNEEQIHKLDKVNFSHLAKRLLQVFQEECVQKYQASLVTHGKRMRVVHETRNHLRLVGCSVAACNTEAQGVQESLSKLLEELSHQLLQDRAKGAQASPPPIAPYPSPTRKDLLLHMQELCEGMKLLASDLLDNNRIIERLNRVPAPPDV

[9] = target: T4, Tyrosine-protein kinase ITK/TSK (Homo sapiens) (UniProt Q08881); experiment: Inhibition of EMT at 50 uM
T4 sequence (whole entry): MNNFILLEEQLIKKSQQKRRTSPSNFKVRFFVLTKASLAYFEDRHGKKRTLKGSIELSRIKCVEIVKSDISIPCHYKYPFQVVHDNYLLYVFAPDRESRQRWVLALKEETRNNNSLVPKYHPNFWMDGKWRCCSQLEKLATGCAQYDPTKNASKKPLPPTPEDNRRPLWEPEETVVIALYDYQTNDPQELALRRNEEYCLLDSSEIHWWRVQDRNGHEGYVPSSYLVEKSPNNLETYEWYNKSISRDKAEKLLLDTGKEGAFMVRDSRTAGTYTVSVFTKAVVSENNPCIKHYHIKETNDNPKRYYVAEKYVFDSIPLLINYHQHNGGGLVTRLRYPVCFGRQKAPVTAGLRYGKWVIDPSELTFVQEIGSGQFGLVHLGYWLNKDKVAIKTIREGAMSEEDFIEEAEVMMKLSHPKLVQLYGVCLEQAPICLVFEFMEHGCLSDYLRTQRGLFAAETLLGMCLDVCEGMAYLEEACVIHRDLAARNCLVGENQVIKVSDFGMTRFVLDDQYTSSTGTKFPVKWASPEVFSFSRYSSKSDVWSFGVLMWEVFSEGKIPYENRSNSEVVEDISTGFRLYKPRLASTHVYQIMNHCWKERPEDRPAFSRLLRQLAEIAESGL

SMILES	IC50 [1] [nM]	IC50 [2] [nM]	IC50 [4] [nM]	also measured
CNc1nc2cc3ccccc3cc2c2c(C)cnn12	11	8300		
Cc1ccc2nc(NCCN)c3ncc(C)n3c2c1.Cl				Activity (Mus musculus [5]): Active; Activity (Mus musculus [6]): 50%
Cn1cnc2c(NCCN)nc3cc4ccccc4cc3c21	58	5900	1600	
CNCCNc1nc2cc3ccccc3cc2c2c(C)cnn12	35	1500		

Now from value to compound, other results behind:

IC50 [1] [nM]	IC50 [2] [nM]	IC50 [4] [nM]	SMILES	also measured
18	340		CNc1nc2cc3ccccc3cc2n2c(C)cnc12	Ratio IC50 (Homo sapiens): 13; Activity (Mus musculus [3]): 50%
	950	990	CNc1nc2cc3ccccc3cc2c2c1ncn2C	
46	600		Cc1cnc2c(NCCN3CCCCC3)nc3cc4ccccc4cc3n12	
18	1400	870	Cc1cnc2c(NCCO)nc3cc4ccccc4cc3n12	Ratio IC50 (Homo sapiens): 48
23	1000	390	CNCCNc1nc2cc3ccccc3cc2n2c(C)cnc12	Activity (Mus musculus [5]): Active; Activity [7]: inactive; Activity [8]: inactive; Activity [9]: inactive
